Consider 1 molecule from ChEMBL document CHEMBL5653624 (Biochem Pharmacol, 2016).

Each structure is given as a SMILES string. Calls of active or inactive are those of the source. The rule behind the calls is not given here.

The target in test [1] is Histone deacetylase 1 (Mus musculus) (UniProt O09106). In words: Effect on HDAC1 nuclear localization in LPS/IFNgamma-stimulated mouse RAW264.7 cells preincubated for 20 hrs followed by LPS/IFNgamma stimulation and measured after 1 hr by Hoechst staining based confocal laser scanning microscopy. It counts as cell-based. Summed up:
(§1)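 RAW 264.7 cells at 20,000 cells/cm2 received 1 μM RGFP966 for 20 h, then 1 h LPS/IFNγ. Fixed in 4% formaldehyde, permeabilized with 0.25% Triton X-100, blocked with 5% BSA. Primary antibodies 2 h at 4 °C, AlexaFluor secondaries 1 h, Hoechst nuclear stain. Confocal imaging at 630×; 4 independent experiments.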

Test [2] concerns the target Histone deacetylase 2 (Mus musculus) (UniProt P70288). In words: Effect on HDAC2 nuclear localization in LPS/IFNgamma-stimulated mouse RAW264.7 cells preincubated for 20 hrs followed by LPS/IFNgamma stimulation and measured after 1 hr by Hoechst staining based confocal laser scanning microscopy. It counts as cell-based. In a few lines: as §1

Sequence of Histone deacetylase 2 (Mus musculus) (P70288 whole entry): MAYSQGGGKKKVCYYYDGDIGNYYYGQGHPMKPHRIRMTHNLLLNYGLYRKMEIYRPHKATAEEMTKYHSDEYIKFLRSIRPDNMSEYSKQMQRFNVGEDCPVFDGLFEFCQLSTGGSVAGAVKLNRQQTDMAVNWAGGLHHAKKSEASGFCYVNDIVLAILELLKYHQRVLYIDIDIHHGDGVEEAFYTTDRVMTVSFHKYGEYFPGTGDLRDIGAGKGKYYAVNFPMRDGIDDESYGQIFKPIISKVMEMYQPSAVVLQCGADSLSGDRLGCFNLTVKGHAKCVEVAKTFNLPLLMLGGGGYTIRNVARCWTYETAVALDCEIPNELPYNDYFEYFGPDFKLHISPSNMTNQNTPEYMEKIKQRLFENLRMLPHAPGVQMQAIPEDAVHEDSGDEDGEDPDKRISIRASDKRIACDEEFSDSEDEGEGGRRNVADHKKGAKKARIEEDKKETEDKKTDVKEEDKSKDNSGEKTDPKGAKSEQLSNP
Sequence of Histone deacetylase 1 (Mus musculus) (O09106 whole entry): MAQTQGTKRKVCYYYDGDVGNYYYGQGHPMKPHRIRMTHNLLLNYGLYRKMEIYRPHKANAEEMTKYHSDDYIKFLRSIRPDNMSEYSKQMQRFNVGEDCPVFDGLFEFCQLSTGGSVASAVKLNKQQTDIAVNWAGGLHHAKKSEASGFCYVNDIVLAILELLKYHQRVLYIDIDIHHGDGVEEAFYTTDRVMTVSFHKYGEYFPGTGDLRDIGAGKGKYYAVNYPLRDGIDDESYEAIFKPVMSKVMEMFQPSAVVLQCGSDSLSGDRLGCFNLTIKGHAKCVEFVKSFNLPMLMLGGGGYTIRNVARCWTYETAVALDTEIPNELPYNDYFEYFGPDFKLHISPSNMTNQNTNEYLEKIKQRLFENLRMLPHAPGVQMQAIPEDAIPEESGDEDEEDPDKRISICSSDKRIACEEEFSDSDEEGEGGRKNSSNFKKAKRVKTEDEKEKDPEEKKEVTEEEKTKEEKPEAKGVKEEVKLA

Regarding `Nc1cc(F)ccc1NC(=O)/C=C/c1cnn(C/C=C/c2ccccc2)c1`, the outcome in test [1] and in test [2] was inactive.
